# Data as given in ChEMBL document CHEMBL3232922, “Discovery and SAR of 6-alkyl-2,4-diaminopyrimidines as histamine H₄ receptor antagonists” (J Med Chem, 2014).
# How the values were obtained:
# [1] = Permeability from apical to basolateral side in human Caco cells; format: ADME, cell-based; details: Caco-2, read-out: permeability
# Histamine H4 receptor [2] = biological target: T1, Histamine H4 receptor (Mus musculus, UniProt Q91ZY2); test: Antagonist activity at mouse histamine H4 receptor expressed in SK-N-MC cells assessed as reduction of histamine-induced inhibition of cAMP-mediated beta-galactosidase reporter gene activity treated 10 mins prior to histamine challenge by microplate reader analysis; format: functional, cell-based; details: read-out: pA2 (converted)
# T1 sequence (Q91ZY2 whole entry): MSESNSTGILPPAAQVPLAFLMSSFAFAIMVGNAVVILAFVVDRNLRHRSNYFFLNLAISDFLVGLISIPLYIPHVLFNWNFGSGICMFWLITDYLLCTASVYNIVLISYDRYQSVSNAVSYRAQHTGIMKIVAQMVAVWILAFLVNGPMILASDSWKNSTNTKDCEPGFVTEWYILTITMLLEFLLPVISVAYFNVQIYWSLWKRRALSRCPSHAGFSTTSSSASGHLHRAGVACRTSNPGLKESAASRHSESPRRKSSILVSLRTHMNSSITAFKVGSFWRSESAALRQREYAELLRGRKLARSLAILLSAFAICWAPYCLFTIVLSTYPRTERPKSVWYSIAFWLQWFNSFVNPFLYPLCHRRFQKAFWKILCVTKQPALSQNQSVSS
# [3] = Tmax in beagle dog at 10 mg/kg, po; format: ADME, organism-based, Canis lupus familiaris; design: dose 10 mg/kg, route oral; details: in vivo
# Histamine H4 receptor [4] = biological target: T1, Histamine H4 receptor; test: Partial agonist activity at mouse histamine H4 receptor
# [5] = AUC in Sprague-Dawley rat at 2 mg/kg, iv; format: ADME, organism-based; design: dose 2 mg/kg, route intravenous; details: plasma
# Canis familiaris [6] = test: AUC in beagle dog at 2 mg/kg, iv; format: ADME, organism-based, Canis lupus familiaris, Plasma; design: dose 2 mg/kg, route intravenous; details: in vivo
# hERG (KCNH2) = hERG (KCNH2) (Homo sapiens, UniProt Q12809); test: Inhibition of human ERG channel transfected in HEK293 cells assessed as reduction in delayed rectifier current at 3 uM by patch clamp assay; format: cell-based; details: HEK293 cells transfected with human ERG channel
# Sequence of hERG (KCNH2) (Q12809 whole entry): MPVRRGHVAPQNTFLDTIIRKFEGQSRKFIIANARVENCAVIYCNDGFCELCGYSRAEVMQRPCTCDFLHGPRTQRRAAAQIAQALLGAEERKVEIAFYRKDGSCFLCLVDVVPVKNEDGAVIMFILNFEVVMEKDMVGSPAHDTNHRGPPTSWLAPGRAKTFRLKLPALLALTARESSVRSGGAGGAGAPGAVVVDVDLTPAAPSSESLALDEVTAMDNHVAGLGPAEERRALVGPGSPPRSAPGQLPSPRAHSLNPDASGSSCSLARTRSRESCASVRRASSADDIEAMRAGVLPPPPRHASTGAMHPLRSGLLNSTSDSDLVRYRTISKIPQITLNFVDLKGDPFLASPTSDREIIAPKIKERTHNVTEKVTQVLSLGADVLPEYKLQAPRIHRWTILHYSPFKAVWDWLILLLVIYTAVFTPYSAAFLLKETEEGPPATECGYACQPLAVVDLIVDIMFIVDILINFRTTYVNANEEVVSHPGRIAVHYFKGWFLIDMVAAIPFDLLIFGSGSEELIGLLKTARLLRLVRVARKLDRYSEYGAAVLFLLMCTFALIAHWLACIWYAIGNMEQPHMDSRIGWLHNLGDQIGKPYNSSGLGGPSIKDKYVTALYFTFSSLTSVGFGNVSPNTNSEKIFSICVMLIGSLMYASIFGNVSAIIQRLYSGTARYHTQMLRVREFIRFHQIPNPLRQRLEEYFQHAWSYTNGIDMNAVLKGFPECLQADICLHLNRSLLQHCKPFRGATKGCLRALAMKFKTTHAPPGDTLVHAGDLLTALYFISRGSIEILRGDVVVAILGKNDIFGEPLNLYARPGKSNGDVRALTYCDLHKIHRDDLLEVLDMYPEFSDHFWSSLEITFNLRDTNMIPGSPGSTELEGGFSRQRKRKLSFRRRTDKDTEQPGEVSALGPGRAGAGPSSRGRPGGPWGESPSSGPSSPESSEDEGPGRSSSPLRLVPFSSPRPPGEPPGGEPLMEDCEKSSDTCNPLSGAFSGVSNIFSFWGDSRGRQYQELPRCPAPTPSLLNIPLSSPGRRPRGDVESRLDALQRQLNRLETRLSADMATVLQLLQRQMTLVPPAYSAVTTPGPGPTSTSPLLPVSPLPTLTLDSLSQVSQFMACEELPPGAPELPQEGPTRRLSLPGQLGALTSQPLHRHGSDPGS
# [7] = Oral bioavailability in rat at 10 mg/kg; format: ADME, organism-based; details: in vivo
# [8] = Permeability from basolateral to apical side in human Caco cells; format: ADME, cell-based; details: Caco-2, read-out: permeability
# [9] = Half life in beagle dog at 10 mg/kg, po; format: ADME, organism-based, Canis lupus familiaris; design: dose 10 mg/kg, route oral; details: in vivo
# Rattus norvegicus [10] = test: Half life in Sprague-Dawley rat at 2 mg/kg, iv; format: ADME, organism-based; design: dose 2 mg/kg, route intravenous; details: in vivo
# [11] = Oral bioavailability in Sprague-Dawley rat at 10 mg/kg; format: ADME, organism-based; details: in vivo
# [12] = Half life in beagle dog at 2 mg/kg, iv; format: ADME, organism-based, Canis lupus familiaris; design: dose 2 mg/kg, route intravenous; details: in vivo
# [13] = AUC in beagle dog at 10 mg/kg, po; format: ADME, organism-based, Canis lupus familiaris; design: dose 10 mg/kg, route oral; details: plasma
# [14] = AUC in Sprague-Dawley rat at 10 mg/kg, po; format: ADME, organism-based; design: dose 10 mg/kg, route oral; details: plasma
# [15] = AUC in rat at 2 mg/kg, iv; format: ADME, organism-based; design: dose 2 mg/kg, route intravenous; details: plasma
# [16] = Half life in Sprague-Dawley rat at 10 mg/kg, po; format: ADME, organism-based; design: dose 10 mg/kg, route oral; details: in vivo
# Histamine H4 receptor [17] = biological target: T2, Histamine H4 receptor (Homo sapiens, UniProt Q9H3N8); test: Displacement of [3H]histamine from human recombinant histamine H4 receptor expressed in SK-N-MC cells after 45 mins by competition binding analysis; format: cell-based
# T2 sequence (Q9H3N8 whole entry): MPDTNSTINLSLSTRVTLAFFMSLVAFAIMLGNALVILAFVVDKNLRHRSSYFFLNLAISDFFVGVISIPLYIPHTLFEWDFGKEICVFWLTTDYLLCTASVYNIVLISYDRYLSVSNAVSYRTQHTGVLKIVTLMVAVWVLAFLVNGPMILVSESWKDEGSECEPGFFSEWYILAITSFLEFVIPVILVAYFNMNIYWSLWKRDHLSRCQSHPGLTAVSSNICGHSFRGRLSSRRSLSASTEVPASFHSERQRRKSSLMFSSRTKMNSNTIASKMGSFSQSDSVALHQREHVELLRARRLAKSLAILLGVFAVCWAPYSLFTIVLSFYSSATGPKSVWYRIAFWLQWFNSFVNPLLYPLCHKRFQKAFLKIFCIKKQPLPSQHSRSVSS
# [18] = Half life in rat at 10 mg/kg, po; format: ADME, organism-based; design: dose 10 mg/kg, route oral; details: in vivo
# Histamine H4 receptor [19] = biological target: T1, Histamine H4 receptor; test: Displacement of [3H]histamine from mouse histamine H4 receptor expressed in SK-N-MC cells after 45 mins by competition binding analysis; format: cell-based
# Outline: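 Transfected cells expressing the H4 receptor, competition against [3H]histamine. Ki is the geometric mean of at least three independent determinations (each in triplicate), calculated by the Cheng–Prusoff equation.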
# [20] = Clearance in rat at 2 mg/kg, iv; format: ADME, organism-based; design: dose 2 mg/kg, route intravenous; details: in vivo
# [21] = Volume of distribution at steady state in beagle dog at 2 mg/kg, iv; format: ADME, organism-based, Canis lupus familiaris; design: dose 2 mg/kg, route intravenous; details: in vivo, read-out: Vdss
# Rattus norvegicus [22] = test: Clearance in Sprague-Dawley rat at 2 mg/kg, iv; format: ADME, organism-based; design: dose 2 mg/kg, route intravenous; details: in vivo
# [23] = Initial plasma concentration in Sprague-Dawley rat at 2 mg/kg, iv; format: ADME, organism-based; design: dose 2 mg/kg, route intravenous
# [24] = Oral bioavailability in beagle dog at 10 mg/kg; format: ADME, organism-based, Canis lupus familiaris; details: in vivo
# Histamine H3 receptor = Histamine H3 receptor (Homo sapiens, UniProt Q9Y5N1); test: Displacement of [3H]N-alpha-methylhistamine from human recombinant histamine H3 receptor expressed in SK-N-MC cells after 45 mins by competition binding analysis; format: cell-based
# Sequence of Histamine H3 receptor (Q9Y5N1 whole entry): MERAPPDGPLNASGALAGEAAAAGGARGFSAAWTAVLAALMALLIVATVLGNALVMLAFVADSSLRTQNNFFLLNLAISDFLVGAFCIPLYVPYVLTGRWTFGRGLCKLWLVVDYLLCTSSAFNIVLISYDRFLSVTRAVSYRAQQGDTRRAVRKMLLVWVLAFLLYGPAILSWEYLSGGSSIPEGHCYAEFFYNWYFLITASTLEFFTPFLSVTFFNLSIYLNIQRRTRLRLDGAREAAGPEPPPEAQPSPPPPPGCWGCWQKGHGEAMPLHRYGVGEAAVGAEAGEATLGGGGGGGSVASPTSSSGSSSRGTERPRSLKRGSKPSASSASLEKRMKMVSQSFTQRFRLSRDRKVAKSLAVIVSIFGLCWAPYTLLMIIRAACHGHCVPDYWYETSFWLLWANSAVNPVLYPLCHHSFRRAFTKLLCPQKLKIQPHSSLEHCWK
# Histamine H4 receptor [25] = biological target: T2, Histamine H4 receptor; test: Agonist activity at human H4 receptor; details: read-out: EC50
# Rattus norvegicus [26] = test: Volume of distribution at steady state in Sprague-Dawley rat at 2 mg/kg, iv; format: ADME, organism-based; design: dose 2 mg/kg, route intravenous; details: in vivo
# [27] = biological target: Voltage-gated inwardly rectifying potassium channel KCNH2 (Homo sapiens, UniProt Q12809); test: Inhibition of human ERG channel transfected in HEK293 cells assessed as reduction in delayed rectifier current by patch clamp assay; format: cell-based
# Sequence of Voltage-gated inwardly rectifying potassium channel KCNH2 (Q12809 whole entry): as the sequence (Q12809 whole entry) above
# Outline: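 The delayed rectifier current (IKr) was recorded in hERG-transfected HEK293 cells with the compound at 3 μM.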
# Histamine H4 receptor [28] = biological target: T2, Histamine H4 receptor; test: Antagonist activity at human histamine H4 receptor expressed in SK-N-MC cells assessed as reduction of histamine-induced inhibition of cAMP-mediated beta-galactosidase reporter gene activity treated 10 mins prior to histamine challenge by microplate reader analysis; format: functional, cell-based; details: read-out: pA2 (converted)
# [29] = Half life in rat at 2 mg/kg, iv; format: ADME, organism-based; design: dose 2 mg/kg, route intravenous; details: in vivo
# [30] = Volume of distribution at steady state in rat at 2 mg/kg, iv; format: ADME, organism-based; design: dose 2 mg/kg, route intravenous; details: in vivo, read-out: Vdss
# [31] = Tmax in Sprague-Dawley rat at 10 mg/kg, po; format: ADME, organism-based; design: dose 10 mg/kg, route oral; details: in vivo
# [32] = Cmax in Sprague-Dawley rat at 10 mg/kg, po; format: ADME, organism-based; design: dose 10 mg/kg, route oral; details: in vivo
# [33] = Initial plasma concentration in beagle dog at 2 mg/kg, iv; format: ADME, organism-based, Canis lupus familiaris; design: dose 2 mg/kg, route intravenous
# [34] = Cmax in rat at 10 mg/kg, po; format: ADME, organism-based; design: dose 10 mg/kg, route oral; details: in vivo
# Canis familiaris [35] = test: Clearance in beagle dog at 2 mg/kg, iv; format: ADME, organism-based, Canis lupus familiaris; design: dose 2 mg/kg, route intravenous; details: in vivo
# [36] = Cmax in beagle dog at 10 mg/kg, po; format: ADME, organism-based, Canis lupus familiaris; design: dose 10 mg/kg, route oral; details: in vivo
# [37] = Half life in rat microsomes; format: ADME, Microsome
# [38] = Half life in human microsomes; format: ADME, Microsome
structure (smiles),measurement,setting,value
Nc1nc(C2CCCC2)cc(N2CCNCC2)n1,Papp A→B,[1],32 ×10⁻⁶ cm/s
same,Kb,Histamine H4 receptor [2],10 nM
same,Tmax,[3],4 h
same,EC50,Histamine H4 receptor [4],7.3 nM
same,AUC,[5],20.6 µM·h
same,AUC,Canis familiaris [6],5.38 µM·h
same,inhibition at 3 µM,hERG (KCNH2),21%
same,bioavailability,[7],20%
same,Papp B→A,[8],16 ×10⁻⁶ cm/s
same,half-life,[9],9.01 h
same,t1/2,Rattus norvegicus [10],2.2 h
same,bioavailability,[11],20.7%
same,half-life,[12],10.8 h
same,AUC,[13],30.8 µM·h
same,AUC,[14],8.2 µM·h
same,AUC,[15],5 µM·h
same,half-life,[16],8.7 h
same,Ki,Histamine H4 receptor [17],1.2 nM
same,half-life,[18],9 h
same,Ki,Histamine H4 receptor [19],20 nM
same,clearance,[20],10.5 mL/min/kg
same,Vd,[21],24.4 L/kg
same,CL,Rattus norvegicus [22],7.03 mL/min/kg
same,C0,[23],25000 nM
same,bioavailability,[24],114%
same,Ki,Histamine H3 receptor,24 nM
same,EC50,Histamine H4 receptor [25],> 10000 nM
same,Vdss,Rattus norvegicus [26],3.1 L/kg
same,INH,[27],> 10 µM
same,Kb,Histamine H4 receptor [28],0.316 nM
same,half-life,[29],1.1 h
same,Vd,[30],2.7 L/kg
same,Tmax,[31],2 h
same,Cmax,[32],600 nM
same,C0,[33],1760 nM
same,Cmax,[34],310 nM
same,CL,Canis familiaris [35],353.2 mL/min/kg
same,Cmax,[36],1490 nM
same,half-life,[37],1.43 h
same,half-life,[38],> 1.67 h
Nc1nc(Cc2ccccc2)cc(N2CC[C@@H](N)C2)n1,Ki,Histamine H4 receptor [17],100 nM
Nc1nc(C2CCCC2)cc(N2C[C@H]3NCCO[C@@H]3C2)n1 (racemic),Ki,Histamine H4 receptor [17],56 nM
same,EC50,Histamine H4 receptor [25],> 10000 nM
same,Kb,Histamine H4 receptor [28],126 nM
CN1CCN(c2cc(C3CCCC3)nc(N)n2)CC1,Ki,Histamine H4 receptor [17],1.4 nM
same,EC50,Histamine H4 receptor [25],> 10000 nM
same,Kb,Histamine H4 receptor [28],0.126 nM
Nc1nc(C2CCCC2)cc(N2C[C@H]3CCN[C@H]3C2)n1,Ki,Histamine H4 receptor [17],2.9 nM
same,EC50,Histamine H4 receptor [25],> 10000 nM
same,Kb,Histamine H4 receptor [28],0.1 nM
CN[C@@H]1CCN(c2nc(N)nc3c2oc2ncc(Cl)cc23)C1,Ki,Histamine H4 receptor [17],9 nM
Nc1nc(C2CCCC2)cc(N2C[C@@H]3NCCO[C@@H]3C2)n1 (relative stereo),Ki,Histamine H4 receptor [17],520 nM
Nc1nc(C2CCCC2)cc(N2C[C@H]3CNC[C@H]3C2)n1,Ki,Histamine H4 receptor [17],328 nM
CN[C@@H]1CCN(c2cc(C3CCCCC3)nc(N)n2)C1,Ki,Histamine H4 receptor [17],2.3 nM
same,EC50,Histamine H4 receptor [25],> 10000 nM
same,Kb,Histamine H4 receptor [28],< 0.1 nM
